Results on 7 molecules are retold here after publication PMC7079967 (Medicinal Chemistry Research, 2016).

For orientation: IC50 means the concentration needed to halve the response being measured.

Common to all, as to format: cell-based
The test system of assay [1] is murine leukemia cells (L1210). Kind of assay: Antiproliferative. As to conditions: Mus musculus, L1210, 48 h, read-out: IC50 L1210. An outline of the steps: (§1)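 Cells in growth medium proliferated with variable concentrations of test compound at 37 °C in a humidified CO2-controlled atmosphere. Incubation was 48 h for L1210 and 96 h for HeLa. Cell number was then counted with a Coulter counter. IC50 was the concentration inhibiting cell proliferation by 50 %.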

Assay [2] has as its system human T-lymphocyte cells (CEM). As to the kind of experiment: Antiproliferative. The settings on record: 72 h, read-out: IC50 CEM. An outline of the steps:
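Human T-lymphocyte CEM cells, suspended in growth medium, were left to proliferate in microtiter wells with varying amounts of test compound at 37 °C in a humidified, CO2-controlled atmosphere. After 72 h, cells were counted with a Coulter counter. IC50 is the concentration that inhibits cell proliferation by 50 %.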

Assay [3] deals with human cervix carcinoma cells (HeLa). Kind of assay: Antiproliferative. As to conditions: 96 h, read-out: IC50 HeLa. In short, it runs like this: as §1
The subject of assay [4] is L1210, CEM and HeLa tumor cell lines. As to the kind of experiment: Cytostatic activity stated over the three tumor cell lines together.
The test system of the next assay is Parainfluenza-3 virus. As to the kind of experiment: Antiviral assay, virus-induced cytopathicity in Vero cells. As to conditions: read-out: IC50 Parainfluenza-3 virus.
Another assay deals with Reovirus-1. Described as above. As to conditions: read-out: IC50 Reovirus-1.
The test system of a further assay is Sindbis virus. The assay is described as above. As to conditions: read-out: IC50 Sindbis virus.

The structures appear in SMILES notation.

As to `O=C(CCCc1ccc2c(c1)CCCC2)NC(=O)N[C@@H]1O[C@H](CO)[C@@H](O)[C@H](O)[C@H]1O` [Compound 7b, N-4-(5,6,7,8-Tetrahydronaphthalen-2-yl)butanoyl-N′-(β-D-glucopyranosyl)-urea], the IC50 in assay [1], in assay [2] and in assay [3] was over 250 µM throughout.
Turning to `CC(=O)OC[C@H]1O[C@@H](NC(=O)NC(=O)COc2ccc(-c3ccccc3)cc2)[C@H](OC(C)=O)[C@@H](OC(C)=O)[C@@H]1OC(C)=O` [Compound 6c, N-2-(Biphenyl-4-yloxy)acetyl-N′-(2,3,4,6-tetra-O-acetyl-β-D-glucopyranosyl)-urea], the IC50 in assay [1], in assay [2] and in assay [3] was over 250 µM each time.
For the molecule `Sc1ncnc2nc[nH]c12` [6-Mercaptopurine, reference compound], the half-inhibitory concentration (IC50) in assay [1] worked out at 2.8 ± 1.1 µM; in assay [2] it was 2.8 ± 1.3 µM; in assay [3] it was 1.1 ± 0.1 µM.
Take `CC(=O)OC[C@H]1O[C@@H](NC(=O)NC(=O)CCCc2ccc3c(c2)CCCC3)[C@H](OC(C)=O)[C@@H](OC(C)=O)[C@@H]1OC(C)=O` [Compound 6b, N-4-(5,6,7,8-Tetrahydronaphthalen-2-yl)butanoyl-N′-(2,3,4,6-tetra-O-acetyl-β-D-glucopyranosyl)-urea]: the half-inhibitory concentration (IC50) in assay [1] was found to be 78 µM; in assay [2], 38 ± 10 µM; in assay [3], 66 ± 12 µM.
In the same order, the values of `O=c1[nH]cc(F)c(=O)[nH]1` [5-Fluorouracil, reference compound] are 0.33 ± 0.17 µM, 18 ± 5 µM and 0.54 ± 0.12 µM.
With `O=C(COc1ccc(-c2ccccc2)cc1)NC(=O)N[C@@H]1O[C@H](CO)[C@@H](O)[C@H](O)[C@H]1O` [Compound 7c, N-2-(Biphenyl-4-yloxy)acetyl-N′-(β-D-glucopyranosyl)-urea], the IC50 was 9 ± 5.9 µM in assay [1]; 24 ± 1 µM in assay [2]; 19 ± 3 µM in assay [3]; 9 to 24 µM in assay [4] (read-out: IC50, cytostatic activity against the three tumor cell lines). Also, the “cytostatic potential, fold lower than 6-mercaptopurine” value in assay [4] (compared with 6-mercaptopurine over L1210, CEM, HeLa) is on record as 5- to 15 fold.
Regarding `NC(=O)c1ncn([C@@H]2O[C@H](CO)[C@@H](O)[C@H]2O)n1` [Ribavirin], the IC50 in the assay on Parainfluenza-3 virus is 250 µM; in the assay on Reovirus-1 it was over 250 µM; in the assay on Sindbis virus, over 250 µM.
